From ChEMBL document CHEMBL3272012, “5-(Tetradecyloxy)-2-furancarboxylic acid and related hypolipidemic fatty acid-like alkyloxyarylcarboxylic acids” (J Med Chem, 1977) come the findings set out here.

The inhibition in vivo is the relative decrease from the control value, in per cent.

Data set [1] has as its system Rattus norvegicus. Nature of the data set: Increase in liver weight in Wistar rat at 358 umol/kg/day administered through diet for 10 days. The class given is ADME, organism-based. The settings on record: in vivo, po, 240 h.
The test system of data set [2] is Rattus norvegicus. The data set is described as follows: Increase in cholesterol level in Wistar rat liver at 358 umol/kg/day administered through diet for 10 days. The settings on record: in vivo, po, 240 h. The class given is ADME, organism-based.
The subject of data set [3] is Rattus norvegicus. The data set is described as follows: Hypolipidemic activity in Wistar rat assessed as reduction in plasma cholesterol level at 358 umol/kg/day administered through diet for 10 days. The class given is functional. The settings on record: 240 h. The procedure, abridged:
(§1)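 Young male Wistar rats, 170-190 g at start, in groups of six, given compound mixed into Purina Lab Chow ad libitum for 4 or 10 days as stated. Daily dose was calculated from food consumption and body weight. Plasma was taken by cardiac puncture at the end and cholesterol measured by automated procedure. Results are % reduction versus a concurrent untreated control group, with Student's t test.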

In data set [4] the test system is Rattus norvegicus. The data set is described as follows: Hypolipidemic activity in Wistar rat assessed as reduction in plasma cholesterol level at 96 umol/kg/day administered through diet for 10 days. The settings on record: 240 h. The format is functional. The procedure, abridged: (§2)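 Young male Wistar rats, 170-190 g initial weight, six per group, fed drug mixed thoroughly into Purina Lab Chow ad libitum for the stated days; daily dose calculated from food consumption and body weight. Bled by cardiac puncture at end; plasma cholesterol and triglycerides by automated procedures, expressed as percent reduction versus simultaneous untreated controls; Student's t test.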

In data set [5] the test system is Rattus norvegicus. Nature of the data set: Hypolipidemic activity in Wistar rat assessed as reduction in plasma triglyceride level at 96 umol/kg/day administered through diet for 10 days. The format is functional. The settings on record: 240 h.
In data set [6] the test system is Rattus norvegicus. The data set is described as follows: Increase in cholesterol level in Wistar rat liver at 193 umol/kg/day administered through diet for 10 days. The format is ADME, organism-based. The settings on record: in vivo, po, 240 h.
The subject of data set [7] is Rattus norvegicus. Nature of the data set: Hypolipidemic activity in Wistar rat assessed as reduction in plasma triglyceride level at 358 umol/kg/day administered through diet for 10 days. The settings on record: 240 h. The format is functional. In short, it runs like this: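 Young male Wistar rats, 170-190 g at start, six per group, given compound mixed into Purina Lab Chow, fed ad libitum for 4 or 10 days. Daily dose calculated from food consumption and body weight. Rats bled by cardiac puncture at end of treatment. Plasma triglycerides determined by automated procedure. Expressed as percent reduction versus a concurrent untreated control group, Student's t test.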

Data set [8] deals with Rattus norvegicus. The data set is described as follows: Increase in liver weight in Wistar rat at 193 umol/kg/day administered through diet for 10 days. The class given is ADME, organism-based. Conditions: in vivo, po, 240 h.
Data set [9] concerns Rattus norvegicus. The data set is described as follows: Increase in cholesterol level in Wistar rat liver at 96 umol/kg/day administered through diet for 10 days. The format is ADME, organism-based. The settings on record: in vivo, po, 240 h.
Data set [10] deals with Rattus norvegicus. The data set is described as follows: Hypolipidemic activity in Wistar rat assessed as reduction in plasma triglyceride level at 193 umol/kg/day administered through diet for 10 days. The class given is functional. Conditions: 240 h. The procedure, abridged: as §2
Data set [11] deals with Rattus norvegicus. The data set is described as follows: Hypolipidemic activity in Wistar rat assessed as reduction in plasma cholesterol level at 193 umol/kg/day administered through diet for 10 days. The class given is functional. Conditions: 240 h. In short, it runs like this:
as §1

Data set [12] relates to Rattus norvegicus. The data set is described as follows: Increase in liver weight in Wistar rat at 96 umol/kg/day administered through diet for 10 days. The class given is ADME, organism-based. Conditions: in vivo, po, 240 h.

Regarding `CCCCCCCCCCCCCCOc1ccc(C(=O)CC(=O)OCC)cc1`, the Activity in the data set on Rattus norvegicus [1] came to 3%; in the data set on Rattus norvegicus [2] it was 10%; in the data set on Rattus norvegicus [6], 11%; in the data set on Rattus norvegicus [8], 1%; with Rattus norvegicus [9], 0%; with Rattus norvegicus [12] it was 1%. Also, the inhibition in vivo at 358 µmol/kg in the data set with Rattus norvegicus [3] was 30%; with Rattus norvegicus [7], 59%. Also, the inhibition in vivo at 96 µmol/kg is 13% in the data set on Rattus norvegicus [4] and 44% with Rattus norvegicus [5]. For the same molecule, the inhibition in vivo at 193 µmol/kg with Rattus norvegicus [10] amounted to 43%; with Rattus norvegicus [11], 20%.
